# ChEMBL document CHEMBL1153575, “Synthesis and in vitro anticancer activity of 2,4-azolidinedione-acetic acids derivatives” (2009)
# How the values were obtained:
# Type in all cases: functional
# SF-268 = assay: Cytotoxicity against human SF268 cells assessed as cell growth at 100 uM after 48 hrs by sulforhodamine B assay; conditions: SF-268, 48 h, read-out: Activity
# Outline: (§1)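 Primary one-dose screen on a three-line panel (MCF7 breast, NCI-H460 lung, SF-268 CNS) at 10^-4 M. Cells were preincubated 24–48 h before a single addition of the agent, followed by 48 h incubation. Endpoint was SRB protein staining, reported as percent growth versus untreated controls.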
# MCF7 [1] = assay: Cytotoxicity against human MCF7 cells assessed as cell growth at 100 uM after 48 hrs by sulforhodamine B assay; conditions: MCF7, 48 h, read-out: Activity; outline: as §1
# NCI-H460 = assay: Cytotoxicity against human NCI-H460 cells assessed as cell growth at 100 uM after 48 hrs by sulforhodamine B assay; conditions: NCI-H460, 48 h, read-out: Activity; outline: as §1
# SR = assay: Growth inhibition of human SR cells after 48 hrs by sulforhodamine B assay; conditions: for TGI: read-out: pTGI (converted)
# Outline: (§2)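 Five-concentration assay in about 60 human tumour lines, using 10-fold dilutions from 10^-4 to 10^-8 M with 48 h continuous exposure and an SRB protein endpoint. Percent growth at each level comes from time-zero, untreated-control and treated absorbances. GI50 is 50% lower net protein increase than control. Values beyond the tested range are given as greater or less than the extreme concentration.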
# CCRF-CEM = assay: Growth inhibition of human CCRF-CEM cells after 48 hrs by sulforhodamine B assay; conditions: for TGI: read-out: pTGI (converted); outline: as §2
# K562 = assay: Growth inhibition of human K562 cells after 48 hrs by sulforhodamine B assay; conditions: K562, 48 h; outline: as §2
# MOLT-4 = assay: Growth inhibition of human MOLT4 cells after 48 hrs by sulforhodamine B assay; conditions: MOLT-4, 48 h; outline: as §2
# HOP-92 = assay: Growth inhibition of human HOP92 cells after 48 hrs by sulforhodamine B assay; conditions: HOP-92, 48 h; for TGI: read-out: pTGI (converted); outline: as §2
# HL-60(TB) = assay: Growth inhibition of human HL-60(TB) cells after 48 hrs by sulforhodamine B assay; conditions: HL-60, 48 h
# Outline: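 Cells inoculated and preincubated 24–48 h in microtiter plates, then exposed continuously for 48 h to five 10-fold dilutions from 10^-4 to 10^-8 M. End point by sulforhodamine B protein staining, read spectrophotometrically against untreated controls and time-zero absorbance. Percent growth computed per concentration; GI50 taken where [(Ti−Tz)/(C−Tz)]×100 = 50, expressed as log molar value.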
# SK-OV-3 = assay: Growth inhibition of human SKOV3 cells after 48 hrs by sulforhodamine B assay; conditions: SK-OV-3, 48 h; outline: as §2
# SNB-75 = assay: Growth inhibition of human SNB75 cells after 48 hrs by sulforhodamine B assay; conditions: SNB-75, 48 h; outline: as §2
# NCI-H226 = assay: Growth inhibition of human NCI-H226 cells after 48 hrs by sulforhodamine B assay; conditions: NCI-H226, 48 h; outline: as §2
# MDA-MB-231 = assay: Growth inhibition of human MDA-MB-231 cells after 48 hrs by sulforhodamine B assay; conditions: MDA-MB-231, 48 h; for TGI: read-out: pTGI (converted); outline: as §2
# SF-295 = assay: Growth inhibition of human SF295 cells after 48 hrs by sulforhodamine B assay; conditions: SF-295, 48 h; outline: as §2
# [2] = Growth inhibition of human Hs 578T cells after 48 hrs by sulforhodamine B assay; outline: as §2
# U-251 = assay: Growth inhibition of human U251 cells after 48 hrs by sulforhodamine B assay; conditions: U-251, 48 h; for TGI: read-out: pTGI (converted); outline: as §2
# [3] = Growth inhibition of human 786-O cells after 48 hrs by sulforhodamine B assay; conditions: 786-0, 48 h; outline: as §2
# NCI-H23 = assay: Growth inhibition of human NCI-H23 cells after 48 hrs by sulforhodamine B assay; conditions: NCI-H23, 48 h; outline: as §2
# MCF7 [4] = assay: Growth inhibition of human MCF7 cells after 48 hrs by sulforhodamine B assay; conditions: MCF7, 48 h; outline: as §2
# HCT-116 = assay: Growth inhibition of human HCT116 cells after 48 hrs by sulforhodamine B assay; conditions: HCT-116, 48 h; outline: as §2
# OVCAR-3 = assay: Growth inhibition of human OVCAR-3 cells after 48 hrs by sulforhodamine B assay; conditions: OVCAR-3, 48 h; outline: as §2
# [5] = read-out: pLC50 (the source's name) (converted)
structure (smiles),measurement,setting,value
O=C(CC1NC(=O)NC1=O)Nc1ccc(Cl)cc1 (stereo not given),growth at 100 µM,SF-268,114%
same,growth at 100 µM,MCF7 [1],115%
same,growth at 100 µM,NCI-H460,121%
O=C(CN1C(=O)CNC1=O)Nc1cccc(C(F)(F)F)c1,growth at 100 µM,SF-268,113%
same,growth at 100 µM,MCF7 [1],111%
same,growth at 100 µM,NCI-H460,106%
O=C(CN1C(=O)N/C(=C\c2ccc(Cl)cc2)C1=O)Nc1ccccc1C(F)(F)F,GI50,SR,0.309 µM
same,LC50,SR,52.5 µM
same,TGI,SR,12.6 µM
same,GI50,CCRF-CEM,1.2 µM
same,LC50,CCRF-CEM,> 100 µM
same,TGI,CCRF-CEM,> 100 µM
same,GI50,K562,5.37 µM
same,CC50,K562; [5],> 100 µM
same,TGI,K562; read-out: pTGI,> 100 µM
same,GI50,MOLT-4,4.57 µM
same,CC50,MOLT-4; [5],81.3 µM
same,TGI,MOLT-4; read-out: pTGI (converted),24 µM
same,GI50,HOP-92,18.2 µM
same,LC50,HOP-92,> 100 µM
same,TGI,HOP-92,97.7 µM
same,GI50,HL-60(TB),0.295 µM
same,CC50,HL-60(TB); [5],> 100 µM
same,TGI,HL-60(TB); read-out: pTGI (converted),2 µM
O=C(/C=C1\SC(=O)N(CC(=O)Nc2cccc(C(F)(F)F)c2)C1=O)Nc1ccc(Cl)cc1,growth at 100 µM,SF-268,100%
same,growth at 100 µM,MCF7 [1],103%
same,growth at 100 µM,NCI-H460,108%
COc1ccc(/C=C2/NC(=O)N(CC(=O)Nc3cc(C(F)(F)F)ccc3Cl)C2=O)cc1,GI50,SK-OV-3,19.5 µM
same,LC50,SK-OV-3,> 100 µM
same,TGI,SK-OV-3; read-out: pTGI (converted),81.3 µM
same,GI50,SR,7.24 µM
same,LC50,SR,49 µM
same,TGI,SR,20 µM
same,GI50,SNB-75,2.69 µM
same,CC50,SNB-75; [5],> 100 µM
same,TGI,SNB-75; read-out: pTGI (converted),16.6 µM
same,GI50,NCI-H226,26.3 µM
same,CC50,NCI-H226; [5],> 100 µM
same,TGI,NCI-H226; read-out: pTGI (converted),> 100 µM
same,GI50,MDA-MB-231,15.8 µM
same,LC50,MDA-MB-231,> 100 µM
same,TGI,MDA-MB-231,> 100 µM
same,GI50,CCRF-CEM,21.9 µM
same,LC50,CCRF-CEM,> 100 µM
same,TGI,CCRF-CEM,> 100 µM
same,GI50,HOP-92,6.03 µM
same,LC50,HOP-92,69.2 µM
same,TGI,HOP-92,24 µM
same,GI50,SF-295,30.9 µM
same,CC50,SF-295; [5],> 100 µM
same,TGI,SF-295; read-out: pTGI,> 100 µM
same,GI50,[2],18.6 µM
same,CC50,[2]; [5],> 100 µM
same,TGI,[2]; read-out: pTGI (converted),91.2 µM
same,GI50,U-251,9.33 µM
same,LC50,U-251,> 100 µM
same,TGI,U-251,63.1 µM
same,GI50,[3],21.9 µM
same,CC50,[3]; [5],> 100 µM
same,TGI,[3]; read-out: pTGI (converted),> 100 µM
O=C(CC1SC(=O)NC1=O)Nc1nccs1 (stereo not given),growth at 100 µM,SF-268,114%
same,growth at 100 µM,MCF7 [1],115%
same,growth at 100 µM,NCI-H460,116%
O=C(CN1C(=O)S/C(=C\c2ccc(Cl)cc2)C1=O)Nc1ccc(Cl)cc1,growth at 100 µM,SF-268,105%
same,growth at 100 µM,MCF7 [1],102%
same,growth at 100 µM,NCI-H460,101%
COc1ccc(/C=C2/NC(=O)N(CC(=O)Nc3cccc(C(F)(F)F)c3)C2=O)cc1,GI50,NCI-H23,26.3 µM
same,LC50,NCI-H23,> 100 µM
same,TGI,NCI-H23; read-out: pTGI (converted),89.1 µM
same,GI50,MCF7 [4],2.82 µM
same,CC50,MCF7 [4]; [5],> 100 µM
same,TGI,MCF7 [4]; read-out: pTGI,> 100 µM
same,GI50,HCT-116,30.2 µM
same,LC50,HCT-116,> 100 µM
same,TGI,HCT-116; read-out: pTGI (converted),> 100 µM
same,GI50,MDA-MB-231,23.4 µM
same,LC50,MDA-MB-231,> 100 µM
same,TGI,MDA-MB-231,58.9 µM
same,GI50,OVCAR-3,30.9 µM
same,CC50,OVCAR-3; [5],> 100 µM
same,TGI,OVCAR-3; read-out: pTGI (converted),95.5 µM
same,growth at 100 µM,SF-268,65%
same,growth at 100 µM,MCF7 [1],64%
same,GI50,U-251,25.7 µM
same,LC50,U-251,> 100 µM
same,TGI,U-251,69.2 µM
same,growth at 100 µM,NCI-H460,44%
COc1ccc(/C=C2\SC(=O)N(CC(=O)Nc3nccs3)C2=O)cc1,growth at 100 µM,SF-268,107%
same,growth at 100 µM,MCF7 [1],98%
same,growth at 100 µM,NCI-H460,98%
